Our source for the Ki and ED50 values is ChEMBL document CHEMBL1133743, “CCK peptides with combined features of hexa- and tetrapeptide CCK-A agonists” (J Med Chem, 2000).

Structures are written as SMILES. *1 amine or outer side, *2 acyl side, *3 side chain or, on linkers, in order; H or OH if unused. Where a SMILES comes first, the peptide text is derived from it. Side-chain parts run from the residue outwards. [ ]: non-standard residue; d: D form. The star is where a group is joined. NMeF = CN[C@@H](Cc1ccccc1)C(=O)O; NMeD = CN[C@@H](CC(=O)O)C(=O)O; NH(2-Me-phenyl) = Cc1ccccc1N*; X3 = O=C(/C=C/c1ccc(O)cc1)*; Nle = CCCC[C@H](N)C(=O)O; X1 = O=C(Cc1ccc(O)cc1)*; Boc = CC(C)(C)OC(=O)*; CO = O=C([*:1])[*:2]

For test [1], the target named is T1, Cholecystokinin receptor type A (Rattus norvegicus, UniProt P30551).
T1 sequence (P30551 whole entry): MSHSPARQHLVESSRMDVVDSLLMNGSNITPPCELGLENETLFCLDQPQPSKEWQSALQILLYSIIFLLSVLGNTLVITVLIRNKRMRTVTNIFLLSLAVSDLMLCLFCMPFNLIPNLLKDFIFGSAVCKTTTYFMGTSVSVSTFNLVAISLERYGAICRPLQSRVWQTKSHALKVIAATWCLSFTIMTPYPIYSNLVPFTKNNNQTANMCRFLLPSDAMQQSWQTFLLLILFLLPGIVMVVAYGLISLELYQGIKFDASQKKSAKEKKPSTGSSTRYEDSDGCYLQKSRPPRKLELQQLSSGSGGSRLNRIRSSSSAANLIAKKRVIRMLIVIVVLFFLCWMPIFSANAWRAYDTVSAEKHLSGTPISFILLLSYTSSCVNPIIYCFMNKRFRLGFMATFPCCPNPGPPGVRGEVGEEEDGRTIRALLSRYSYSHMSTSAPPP
The experiment in a line: Inhibition of [125I]BH-CCK-8 binding to Cholecystokinin type A receptor of rat pancreatic tissue. In short, it runs like this: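 Sprague–Dawley rat pancreas homogenized in 50 mM Tris pH 8.0 at 4 °C; washed membranes in 5 mM Tris (pH 7.4) with 5 mM MgCl2, 5 mM DTT, 2 mg/mL BSA, 0.14 mg/mL bacitracin.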

Test [2] deals with T2, Gastrin/cholecystokinin type B receptor (Rattus norvegicus, UniProt P30553).
T2 sequence (P30553 whole entry): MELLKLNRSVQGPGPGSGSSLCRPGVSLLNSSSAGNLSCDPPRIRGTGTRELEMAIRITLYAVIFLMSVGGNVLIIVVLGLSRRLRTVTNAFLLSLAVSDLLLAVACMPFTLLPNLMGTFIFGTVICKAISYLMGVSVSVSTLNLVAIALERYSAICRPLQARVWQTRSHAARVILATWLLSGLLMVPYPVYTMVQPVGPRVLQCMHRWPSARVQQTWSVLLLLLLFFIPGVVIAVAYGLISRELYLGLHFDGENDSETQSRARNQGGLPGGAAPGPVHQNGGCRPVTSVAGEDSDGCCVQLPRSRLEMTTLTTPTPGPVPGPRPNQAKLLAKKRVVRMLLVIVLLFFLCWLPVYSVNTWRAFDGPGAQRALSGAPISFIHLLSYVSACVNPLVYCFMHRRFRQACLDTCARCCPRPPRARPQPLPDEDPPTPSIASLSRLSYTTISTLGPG
The experiment in a line: Binding affinity towards Cholecystokinin type B receptor in rat cortex synaptosomes using [125I]BH-CCK-8 as radioligand. The format is subcellular, Brain.

Test [3] relates to Rattus norvegicus. Kind of test: Ability of intraperitoneally administered compound, to inhibit food intake was measured 0.5 hr after feeding the rats. Type of test: functional. The settings on record: ip. Summed up:
(§1)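 Male Sprague–Dawley rats (300–400 g), individually caged, 12 h light/dark cycle, trained ≥14 days to eat powdered chow during first 3 h of dark. Peptide or saline given ip in 0.5 mL 0.9% saline (pH 7.0–8.0) 10 min before food; cumulative intake read at 0.5 and 3 h in same experiment. Five doses, 10 rats/dose; ED50 by logistic fit.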

Test [4] has as its system Rattus norvegicus. The experiment in a line: Ability of intraperitoneally administered compound, to inhibit food intake was measured 3 hr after feeding the rats. Type of test: functional. To be noted: ip. Summed up:
as §1

Turning to `Cc1ccccc1NC(=O)NCCCC[C@H](NC(=O)[C@H](Cc1c[nH]c2ccccc12)NC(=O)OC(C)(C)C)C(=O)N[C@H](CC(=O)O)C(=O)N(C)[C@@H](Cc1ccccc1)C(N)=O`, the affinity in test [1] corresponds to a Ki of 0.53 nM.
With `CSCC[C@H](NC(=O)Cc1ccc(OS(=O)(=O)O)cc1)C(=O)NCC(=O)N[C@@H](Cc1c[nH]c2ccccc12)C(=O)N[C@@H](CCSC)C(=O)N[C@@H](CC(=O)O)C(=O)N(C)[C@@H](Cc1ccccc1)C(N)=O`, the Ki (commonly a dissociation constant, usually derived from enzyme kinetics or from competition with a known ligand) amounted to 0.98 nM in test [1] and 84 nM in test [2].
`Cc1ccccc1NC(=O)NCCCC[C@H](NC(=O)[C@H](Cc1c[nH]c2ccccc12)NC(=O)OC(C)(C)C)C(=O)N[C@@H](CC(=O)O)C(=O)N(C)[C@@H](Cc1ccccc1)C(N)=O`: the ED50 was 0.9 µg/kg with Rattus norvegicus [3] and 3.2 µg/kg in the test on Rattus norvegicus [4]. The compound also gave a Ki in test [1] of 0.3 nM.
On to `Cc1ccccc1NC(=O)NCCCC[C@H](NC(=O)[C@H](Cc1c[nH]c2ccccc12)NC(=O)OC(C)(C)C)C(=O)N[C@@H](CC(=O)O)C(=O)N[C@@H](Cc1ccccc1)C(N)=O` (Boc-WK([CO-NH(2-Me-phenyl)])DF-NH2), for which the Ki in test [1] turned out to be 8.1 nM.
As to `CCCC[C@H](NC(=O)Cc1ccc(O)cc1)C(=O)NCC(=O)N[C@@H](Cc1c[nH]c2ccccc12)C(=O)N[C@@H](CCCCNC(=O)/C=C/c1ccc(O)cc1)C(=O)N[C@@H](CC(=O)O)C(=O)N(C)[C@@H](Cc1ccccc1)C(N)=O` (X1-[Nle]GWK(X3)D[NMeF]-NH2), the Ki in test [1] stood at 3.4 nM; in test [2], 36 nM.
`CCCC[C@H](NC(=O)Cc1ccc(O)cc1)C(=O)NCC(=O)N[C@@H](Cc1c[nH]c2ccccc12)C(=O)N[C@@H](CCCC)C(=O)N[C@@H](CC(=O)O)C(=O)N(C)[C@@H](Cc1ccccc1)C(N)=O` (X1-[Nle]GW[Nle]D[NMeF]-NH2) showed a Ki in test [1] of 51 nM.
As to `CCCC[C@H](NC(=O)Cc1ccc(O)cc1)C(=O)NCC(=O)N[C@@H](Cc1c[nH]c2ccccc12)C(=O)N[C@@H](CCCC)C(=O)N(C)[C@@H](CC(=O)O)C(=O)N[C@@H](Cc1ccccc1)C(N)=O` (X1-[Nle]GW[Nle][NMeD]F-NH2), the ED50 with Rattus norvegicus [3] was 3.8 µg/kg; in the test with Rattus norvegicus [4] it was 13 µg/kg. Besides, the figures for the Ki in test [1] and in test [2] were 4.2 nM and 960 nM, respectively.
